TRPC4 agonist = activators of mouse TRPC4 channel, primary screen, Fluo4 calcium, HEK293 TRPC4beta/mu-opioid cells | Fluo4 calcium fluorescence; stronger effect = higher value | B-score at 10 µM | 310,000 compounds, 0.49% hits | AID 2237, 2010;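 active = B-score above 5 SD of library B-scores, and initial fluorescence ratio not above library mean plus 5 SD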;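 note: positive B-score marks a calcium rise read as TRPC4 activation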
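Incubation: 45 min room-temperature Fluo4 loading, 110 s read / System: HEK293 cells stably co-expressing mouse TRPC4beta and mu-opioid receptor / Signal: Fluo4 fluorescence, kinetic / Control set: buffer (low) and maximal DAMGO (high) / Measure: integrated baseline-normalised fluorescence ratio, converted to per-well B score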
TRPC4 block = inhibitors of mouse TRPC4 channel, primary screen, Fluo4 calcium, HEK293 TRPC4beta/mu-opioid cells; Short transient receptor potential channel 4 (Mus musculus), Q9QUQ5; DAMGO-evoked Fluo4 calcium flux; stronger effect = lower value; B-score at 10 µM; 300,000 compounds, 0.39% hits; AID 2247, 2010;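 active = B-score over 3 SD under the library average, no early fluorescence shift, positive overall ratio signal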
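Assay system: Stable TRPC4beta/mu-opioid receptor HEK293 cells | Reagent: DAMGO in two steps, submaximal then maximal | Compound dosing: Single concentration per test compound | Signal: Fluo4 Ca2+ flux fluorescence | Evaluation: Per-well B score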
TRPC6 act = mouse TRPC6 channel activators, primary screen, cell-based, HEK293, membrane potential dye | Short transient receptor potential channel 6 (Mus musculus), Q61143 | HEK293-TRPC6 membrane potential dye fluorescence; stronger effect = higher value | B-score at 10 µM | 310,000 compounds, 0.13% hits | AID 2550, 2010;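 active = B-score of the integrated fluorescence ratio above library mean plus 3 SD, and starting fluorescence ratio within library mean plus 5 SD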;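 note: higher score means more depolarization so channel activation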
Target sequence (Q61143 whole entry, looked up): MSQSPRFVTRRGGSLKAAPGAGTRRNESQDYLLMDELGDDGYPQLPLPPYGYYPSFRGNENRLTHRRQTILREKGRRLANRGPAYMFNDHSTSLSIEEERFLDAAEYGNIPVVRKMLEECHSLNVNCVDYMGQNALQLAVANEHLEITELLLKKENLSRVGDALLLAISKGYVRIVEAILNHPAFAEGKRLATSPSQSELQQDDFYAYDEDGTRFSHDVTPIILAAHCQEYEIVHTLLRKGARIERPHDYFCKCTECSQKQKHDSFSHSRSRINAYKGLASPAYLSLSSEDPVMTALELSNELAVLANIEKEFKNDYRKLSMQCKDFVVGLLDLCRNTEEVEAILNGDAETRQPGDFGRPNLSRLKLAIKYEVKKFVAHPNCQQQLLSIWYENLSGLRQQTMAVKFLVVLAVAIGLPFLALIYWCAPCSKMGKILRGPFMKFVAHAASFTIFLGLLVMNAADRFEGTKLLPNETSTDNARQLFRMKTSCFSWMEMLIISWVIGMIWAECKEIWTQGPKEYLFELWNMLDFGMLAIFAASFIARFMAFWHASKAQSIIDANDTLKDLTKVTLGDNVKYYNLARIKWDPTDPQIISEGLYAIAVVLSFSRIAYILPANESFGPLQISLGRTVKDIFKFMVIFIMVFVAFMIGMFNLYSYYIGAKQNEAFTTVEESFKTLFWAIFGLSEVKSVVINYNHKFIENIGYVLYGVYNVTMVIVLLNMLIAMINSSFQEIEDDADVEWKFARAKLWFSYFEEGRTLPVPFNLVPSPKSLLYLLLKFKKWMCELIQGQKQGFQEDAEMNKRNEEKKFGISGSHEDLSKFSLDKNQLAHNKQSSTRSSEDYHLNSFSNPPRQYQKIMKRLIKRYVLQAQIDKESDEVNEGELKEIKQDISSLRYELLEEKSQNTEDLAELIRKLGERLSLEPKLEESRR
TRPC6 inhibitor = mouse TRPC6 channel inhibitors, primary screen, cell-based, HEK293, membrane potential dye; Short transient receptor potential channel 6 (Mus musculus), Q61143; ACh-evoked depolarization; stronger effect = lower value; B-score at 10 µM; 310,000 compounds, 1.1% hits;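 active = B-score under library mean minus 3 SD, initial fluorescence not abnormally high, positive integrated signal ratio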;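 note: B-score derived from integrated fluorescence ratio over the kinetic read; more negative B-score means stronger inhibition of depolarization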
TRPC4 potent = positive allosteric modulators of TRPC4, primary screen, cell-based, mouse TRPC4beta, HEK293 mu-opioid, Fluo-4 calcium; B-score at 10 µM; DAMGO EC20, Fluo-4 Ca2+ flux; stronger effect = higher value; 310,000 compounds, 0.42% hits; Short transient receptor potential channel 4 (Mus musculus), Q9QUQ5; AID 2227, 2009;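 active = B-score of calcium response area above 5 SD of library B-scores, with initial fluorescence ratio within 5 SD of library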
TRPC4 spec 2 = mouse TRPC4 off-target activity of TRPC6 inhibitors, second screen; shares compounds with TRPC6 inhibitor; HEK293 TRPC4/MOR, membrane potential dye fluorescence; channel activated by saturating DAMGO dose; inhibition, % at 10 µM; 920 compounds, 42% hits; AID 2776;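 active = compounds whose fluorescence signal differed from control wells by over 3 SD, either direction, in both duplicate plates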
TRPC4 spec = mouse TRPC4 modulation by TRPC6 hits, confirmation, selectivity assay for TRPC6 inhibitor project, cell-based, HEK293 TRPC4/mu-opioid, membrane potential dye; shares compounds with TRPC6 inhibitor; activity change, negative = inhibition, % at 10 µM; membrane potential fluorescence; 920 compounds, 61% hits;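 active = rise or fall in signal beyond 3 SD of buffer-only wells in both replicate plates, either sign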;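 note: integrated kinetic ratio of fluorescence range over baseline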
HEK293 MPD ctr 2-1 = nonspecific membrane potential effects, parental HEK293, confirmation, counter-screen for TRPC6 inhibitor project, cell-based, second counter screen; shares compounds with TRPC6 inhibitor; parental HEK293 membrane potential dye fluorescence; maximal acetylcholine challenge after compound addition; signal change vs control, % at 10 µM; 920 compounds, 31% hits;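 active = membrane potential signal moving either way by over 3 SD of the maximum-effect control, in both duplicate plates, meaning non-specific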
HEK293 MPD ctr-1 = membrane potential modulation in parental HEK293, confirmation, counter-screen for TRPC6 inhibitor project, cell-based; 920 compounds, 60% hits; membrane potential signal change, % at 10 µM; shares compounds with TRPC6 inhibitor; parental HEK293 membrane potential dye fluorescence; AID 2780, 2010;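 active = membrane potential signal shifting up or down by more than 3 SD of buffer-only wells, on both duplicate plates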
HEK293 MPD ctr-2 = parental HEK293 membrane potential modulation, confirmation, counter-screen for TRPC6 modulator project, cell-based; shares compounds with TRPC6 inhibitor; AID 488924, 2010; membrane potential dye fluorescence; 2,400 compounds, 51% hits; membrane potential signal change, % at 10 µM;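 active = membrane potential signal moves up or down beyond 5 SD from buffer-only wells, on both duplicate plates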
HEK293 MPD ctr 2-2 = second check of TRPC6 modulator effects in parental HEK293 cells. shares compounds with TRPC6 inhibitor. membrane potential dye fluorescence; after compound, maximal acetylcholine stimulation. inhibition, % at 10 µM. 2,400 compounds, 14% hits;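 active = membrane potential signal drops by more than 5 SD from the mean control signal, in both duplicate plates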
TRPC4/MOR mod = TRPC4 modulation by TRPC6 hit compounds, confirmation, selectivity assay for TRPC6 modulator project, cell-based, HEK293 TRPC4/mu-opioid, membrane potential dye, mouse | shares compounds with TRPC6 inhibitor | 2,400 compounds, 69% hits | percent change from control (negative = decrease, positive = increase), % at 10 µM | membrane potential fluorescence;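 active = membrane potential signal moved up or down beyond 5 SD of buffer control wells, in both duplicate plates, actives on both sides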
TRPC4 ctr inh 2 = second check of whether TRPC6 modulators also affect mouse TRPC4; 2,400 compounds, 55% hits; shares compounds with TRPC6 inhibitor; inhibition, % at 10 µM; HEK293 TRPC4/mu-opioid, membrane potential dye fluorescence; stimulated with maximal-effect DAMGO;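 active = drop in membrane potential signal beyond 5 SD of the control wells in both duplicate plates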;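 note: TRPC4 counter screen for TRPC6 hits run under conditions tuned for TRPC6 not TRPC4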
TRPC6 block conf = mouse TRPC6 channel inhibitors, confirmation, HEK293 cells, membrane potential dye, duplicate. shares compounds with TRPC6 inhibitor. ACh-evoked depolarization. inhibition, % at 10 µM. 3,300 compounds, 43% hits. AID 488960, 2010;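 active = fluorescence ratio falls more than 5 SD below the full-stimulation control mean, in both duplicate runs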;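 note: integrated fluorescence ratio of peak minus minimum over baseline after agonist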
TRPC6 act confirm = mouse TRPC6 channel activators, confirmation, HEK293 cells, membrane potential dye, duplicate; activation, % at 10 µM; HEK293-TRPC6 membrane potential dye fluorescence, FDSS; 2,800 compounds, 11% hits; shares compounds with TRPC6 inhibitor;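 active = ratio signal rise beyond 5 SD above unstimulated control wells' mean, seen in both duplicate runs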
Hits are given with their value; i = inactive; nt = no result shown; ! = a repeat was not active. Rows were chosen to be rich in hits. Some 2.3% of all compounds tested hit in one or more screens of this group.

SMILES	TRPC4 agonist	TRPC4 block	TRPC6 act	TRPC6 inhibitor	TRPC4 potent	HEK293 MPD ctr-2	HEK293 MPD ctr 2-2	TRPC4/MOR mod	TRPC4 ctr inh 2	TRPC6 block conf	TRPC6 act confirm	others
CCc1ccccc1Nc1nc2ccccc2n1CC	i	i	i	i	i	nt	nt	nt	nt	nt	nt
Cc1ccc(Sc2c([N+](=O)[O-])c(C)nn2C)cc1	i	i	i	-8.3	i	nt	nt	nt	nt	85%	i	TRPC4 spec 2=i;TRPC4 spec=i;HEK293 MPD ctr 2-1=-4.0%;HEK293 MPD ctr-1=i
CCOC(=O)C1CCN(C(=O)CCc2nc3sc4c(c3c(=O)[nH]2)CCCC4)CC1	i	i	i	i	i	nt	nt	nt	nt	nt	nt
COc1ccc2nc(N(CCN(C)C)C(=O)c3ccc4c(c3)OCCO4)sc2c1	i	i	i	-5.06	i	i	i	-23.5%	72.0%	64.0%	i
Cc1c(NC(=O)C2(c3ccccc3)CCOCC2)c(=O)n(-c2ccccc2)n1C	i	i	i	i	i	nt	nt	nt	nt	nt	nt
CCN(c1ccccc1)P(=O)(Nc1ccccc1)Nc1ccccc1	i	i	i	i	i	nt	nt	nt	nt	nt	nt
OCCN1CCN(c2nc(-c3ccccc3)c3cc(Cl)ccc3n2)CC1	i	i	i	i	i	nt	nt	nt	nt	nt	nt
O=C1C(NS(=O)(=O)c2cccs2)=C(N2CCN(Cc3ccccc3)CC2)C(=O)c2ccccc21	i	i	i	-7.28	i	-135.5%	i	-36.0%	72.5%	57.5%	i
Cc1ccc(C(=O)Nc2nc3ccccc3n2CCN2CCCC2)cc1	i	i	i	-11	i	-130%	74%	-30%	88%	92%	i
CCOC(=O)C1CCCN(C(=O)c2cnn3c(C(F)F)cc(-c4ccc(C)cc4)nc23)C1 (stereo not drawn)	i	i	i	-6.2	i	156%	i	37%	i	i	nt
CC(C)N1CC2=C(OC(N)=C(C#N)C2c2cccnc2)/C(=C/c2cccnc2)C1 (stereo not drawn)	i	i	i	-5	i	91%	i	i	i	i	i
CC1CCCCN1S(=O)(=O)c1cnc(Cl)c(Br)c1 (stereo not drawn)	i	i	18	i	i	i	i	i	i	nt	164%
CC(C)c1cc(-c2n[nH]c(=S)n2Cc2ccccc2)cs1	i	i	i	-16	i	i	i	8.5%	i	i	i
O=C(O)CCN1C(=O)/C(=C/c2ccc(-c3nc4ccccc4s3)o2)SC1=S	i	i	i	i	i	nt	nt	nt	nt	nt	nt
CCN1CCN(C(=O)c2ccc3c(c2)c(C)c(C)n3Cc2ccccc2)CC1	i	i	i	i	i	nt	nt	nt	nt	nt	nt
Fc1ccccc1COc1ccc(Br)cc1CNCc1cccnc1	i	i	i	i	i	nt	nt	nt	nt	nt	nt
OCCNCc1cc(Br)ccc1OCc1ccc(Cl)cc1	i	i	i	-5.65	i	101.5%	i	17.0%	89.0%	45.0%	nt
Cc1cccc(-c2nc(=S)c3c(n2Cc2ccco2)CCCC3)c1	i	i	i	-6.3	i	184%	i	42%	i	i	nt
Cc1nc2ccc(Br)cn2c1C(=O)N/N=C\c1ccccc1Cl	i	i	i	i	i	nt	nt	nt	nt	nt	nt
Cc1cccc(NC2=C(NCCO)C(=O)c3ccccc3C2=O)c1	i	i	i	-11	i	-252%	i	-50%	66%	52%	i
COCCCC/C(=N\OCCN)c1ccc(C(F)(F)F)cc1	i	i	i	-5!	i	i	i	12%	48%	43%	i
Cc1sc(NC(=O)c2ccccc2)c(C(=O)NCCN(C)C)c1C	148	i	i	-11	i	-161%	i	-31%	74%	62%	i
Cc1cc(C)nc(/N=C(\N)Nc2cc([N+](=O)[O-])ccc2C)n1	i	i	i	-7.1	i	-166%	i	-28%	48%	58%	i
O=[N+]([O-])c1ccc(C2CN=C(Nc3ccccc3)S2)cc1 (stereo not drawn)	i	i	i	i	i	nt	nt	nt	nt	nt	nt
Cc1cc(Nc2cccc([N+](=O)[O-])c2)c2cccc(C)c2n1	i	i	i	-6.8	i	nt	nt	nt	nt	i	i	TRPC4 spec 2=62%;TRPC4 spec=-24%;HEK293 MPD ctr 2-1=43%;HEK293 MPD ctr-1=-444%
CN(C)CCCN(C(=O)c1ccc([N+](=O)[O-])s1)c1nc2cc3c(cc2s1)OCCO3	i	i	i	i	i	nt	nt	nt	nt	nt	nt
COc1cc(C(=O)Nc2ccc(N(C)C)cc2)cc(OC)c1OC	i	i	i	-6.4	i	i	i	i	i	i	i
Cc1cc(N2CCN(c3cccc(C(F)(F)F)c3)CC2)n2ncnc2n1	i	i	i	i	i	nt	nt	nt	nt	nt	nt

Screening data as filed in PubChem.
